This is an account of results in publication PMC3361572 (Chemistry & biology, 2012).

pIC50: −log10 of the molar value. “Also recorded” adds a separate entry of the source.

Test [1] deals with brain 2-AG, AA, AEA, PEA, OEA. The experiment in a line: brain lipid profile of inhibitor-treated mice. The class given is in vivo, mouse.
The target of a further test is T1, hFAAH (Homo sapiens, UniProt O00519).
T1 sequence (O00519 1-579): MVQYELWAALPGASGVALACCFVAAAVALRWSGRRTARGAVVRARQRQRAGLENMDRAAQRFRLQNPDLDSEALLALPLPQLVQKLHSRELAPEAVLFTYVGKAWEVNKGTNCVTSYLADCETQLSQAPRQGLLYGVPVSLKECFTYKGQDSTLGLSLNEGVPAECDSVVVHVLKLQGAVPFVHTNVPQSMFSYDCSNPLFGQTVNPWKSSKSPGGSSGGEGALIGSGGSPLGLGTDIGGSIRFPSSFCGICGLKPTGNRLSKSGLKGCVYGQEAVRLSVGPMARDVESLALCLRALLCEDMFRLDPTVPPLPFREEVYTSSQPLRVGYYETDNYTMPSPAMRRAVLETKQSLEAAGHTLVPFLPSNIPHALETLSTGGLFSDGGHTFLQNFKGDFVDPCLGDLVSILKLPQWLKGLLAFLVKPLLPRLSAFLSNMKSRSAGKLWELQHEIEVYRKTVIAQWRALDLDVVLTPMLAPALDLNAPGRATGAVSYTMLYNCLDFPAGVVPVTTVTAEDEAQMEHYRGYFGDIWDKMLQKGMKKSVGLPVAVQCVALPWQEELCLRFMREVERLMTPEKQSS
Kind of test: competitive ABPP, proteomes of transiently transfected HEK293T cells. The test is classed as biochemical.

The target of test [2] is T2, MAGL (Rattus norvegicus, UniProt Q8R431).
T2 sequence (Q8R431 1-303): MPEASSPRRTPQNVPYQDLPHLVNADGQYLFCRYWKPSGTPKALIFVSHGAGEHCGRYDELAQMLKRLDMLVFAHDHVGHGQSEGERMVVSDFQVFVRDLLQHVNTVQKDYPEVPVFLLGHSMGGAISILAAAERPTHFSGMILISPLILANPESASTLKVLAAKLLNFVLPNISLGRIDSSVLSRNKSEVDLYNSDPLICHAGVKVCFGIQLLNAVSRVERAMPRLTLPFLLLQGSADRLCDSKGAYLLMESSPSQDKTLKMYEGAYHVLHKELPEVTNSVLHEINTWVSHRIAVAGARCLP
The experiment in a line: competitive ABPP of brain from KML29-treated rats. The class given is in vivo. To be noted: Wistar rats, 40 mg kg^−1 i.p., 4 h. Summed up: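 Wistar rats were injected i.p. with the test compound (1–40 mg kg−1) or vehicle. Vehicle was saline:emulphor:ethanol 18:1:1, with prolonged sonication and mild heating to dissolve. Rats were killed at 4 h. Brain, liver, lung and spleen proteomes were labelled with FP-Rh, separated by SDS-PAGE and scanned for in-gel fluorescence. Inhibition was scored as reduced probe labelling. n = 3 rats/group.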

Test [3] deals with T3, FAAH (Mus musculus, UniProt O08914).
T3 sequence (O08914 1-579): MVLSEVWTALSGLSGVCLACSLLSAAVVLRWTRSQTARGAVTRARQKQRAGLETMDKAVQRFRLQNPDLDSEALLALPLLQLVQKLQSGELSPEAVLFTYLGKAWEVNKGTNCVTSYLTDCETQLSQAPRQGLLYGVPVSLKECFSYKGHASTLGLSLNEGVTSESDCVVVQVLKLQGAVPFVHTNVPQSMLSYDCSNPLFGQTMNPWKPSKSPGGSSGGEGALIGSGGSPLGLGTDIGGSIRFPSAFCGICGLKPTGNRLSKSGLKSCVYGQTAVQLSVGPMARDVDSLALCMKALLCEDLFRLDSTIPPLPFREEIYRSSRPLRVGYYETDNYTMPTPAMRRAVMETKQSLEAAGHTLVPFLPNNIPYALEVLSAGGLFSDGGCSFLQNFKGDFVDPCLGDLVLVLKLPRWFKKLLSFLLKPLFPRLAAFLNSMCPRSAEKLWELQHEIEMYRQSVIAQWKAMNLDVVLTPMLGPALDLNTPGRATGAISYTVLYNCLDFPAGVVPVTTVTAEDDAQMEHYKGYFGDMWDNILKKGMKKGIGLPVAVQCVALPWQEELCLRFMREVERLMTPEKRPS
Kind of test: competitive ABPP, mouse brain membrane proteome. The test is classed as biochemical. To be noted: mouse brain proteome, concentration range tested 0.001–50 μM. Summed up:
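Brain (mouse or rat) or mouse lung proteomes were preincubated with the test compound, then treated with the serine hydrolase probe FP-Rh. Samples were separated by SDS-PAGE and read by in-gel fluorescence scanning. Inhibition was taken as reduced FP-Rh labelling of MAGL, ABHD6, FAAH or CES bands, and IC50 values were calculated from quantified gel bands. Three independent experiments.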

In test [4] the test system is carboxylesterase (CES) enzymes. Kind of test: in vitro competitive ABPP in mouse lung proteomes. The class given is biochemical.
The test system of test [5] is brain 2-AG, AA, AEA, PEA, OEA. The experiment in a line: brain lipid profile of KML29-treated rats. The test is classed as in vivo, rat. The conditions noted are these: 1–40 mg kg^−1 i.p., 4 h. Summed up:
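Wistar rats were given the test compound i.p. (1–40 mg kg−1, saline:emulphor:ethanol 18:1:1 vehicle) or vehicle and killed at 4 h. Brain 2-AG, AA, AEA, PEA and OEA levels were measured. Means ± SEM, n = 3 rats/group, with statistics against vehicle-treated rats.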

Test [6] addresses T3, FAAH. Kind of test: AEA substrate assay in mouse brain proteomes. The test is classed as biochemical. The gist of the method:
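Mouse brain proteome was treated with test compound. FAAH activity was read as hydrolysis of AEA substrate. Data are means ± SEM of three independent experiments.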

Test [7] deals with T4, MAGL (Mus musculus, UniProt O35678).
T4 sequence (O35678 1-303): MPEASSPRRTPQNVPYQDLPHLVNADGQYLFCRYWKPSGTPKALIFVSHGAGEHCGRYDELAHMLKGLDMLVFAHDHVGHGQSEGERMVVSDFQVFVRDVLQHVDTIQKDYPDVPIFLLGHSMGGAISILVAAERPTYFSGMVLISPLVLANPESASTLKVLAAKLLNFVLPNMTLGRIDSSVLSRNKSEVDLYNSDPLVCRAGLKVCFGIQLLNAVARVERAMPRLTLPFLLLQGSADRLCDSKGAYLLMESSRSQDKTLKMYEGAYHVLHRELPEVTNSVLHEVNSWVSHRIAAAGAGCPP
The experiment in a line: 2-AG hydrolytic activity of brain tissue from treated mice. The conditions noted are these: KML29-treated mice, 1–40 mg kg^−1 p.o. The test is classed as in vivo.

The term pIC50 denotes the IC50 on a negative log10 scale, so that one unit is a factor of ten.

Take `O=C(OC(C(F)(F)F)C(F)(F)F)N1CCC(C(O)(c2ccc3c(c2)OCO3)c2ccc3c(c2)OCO3)CC1` [KML29]: the “brain 2-AG and NAE levels, chronic dosing” value in test [1] (40 mg kg^−1 p.o., six days) is listed as “selectively raise 2-AG, but not NAE levels”. In addition, the “peak increase in brain 2-AG over vehicle controls” value in test [1] (20 and 40 mg kg^−1 p.o., 4 h) is ~ 10 fold. Besides, the “brain levels of AEA, PEA and OEA” value in test [1] (all tested doses p.o., 4 h) was “unaltered”. In addition, the “change in brain 2-AG” value in test [1] (doses as low as 5 mg kg^−1 p.o., 4 h) is “significant elevations”. For the same molecule, the “change in brain arachidonic acid (AA)” value in test [1] (p.o., 4 h, concomitant with 2-AG elevations) is given as “significant reductions”. For the same molecule, in test [1] (single oral dose 20 mg kg^−1), the “time of maximal elevations of 2-AG and reductions of AA in brain” value turned out to be 1 h. Also, the “brain AEA levels during time course” value in test [1] (single oral dose 20 mg kg^−1, 24 h period) is listed as “unaltered”. Moreover, the “cross-reactivity with hFAAH (competitive ABPP)” value on hFAAH (lysates of HEK293T cells transfected with hFAAH) is recorded as “no-detectable cross-reactivity with hFAAH”. Besides, on hFAAH (read-out: IC50 (95% CI), human FAAH, competitive ABPP, transfected HEK293T cell proteome), the negative-log IC50 (pIC50) was under 4.30. In addition, the “inhibition of brain MAGL” value at MAGL [2] is listed as over 90%. For the same molecule, the “FAAH inhibition / cross-reactivity (gel-based ABPP)” value on FAAH [3] is recorded as “No inhibition of FAAH was detected; also recorded: complete selectivity for MAGL over FAAH”. Further, the “cross-reactivity with CESs compared to JZL184” value in test [4] was “much less cross-reactivity with CESs”. In test [5], the “brain AA levels” value is “decrease proportionally with the elevations in 2-AG”; the “brain AEA, PEA, or OEA” value was “without alteration”; the “elevations in brain 2-AG” value was “approximately 10 fold”. Moreover, the “effect on AEA hydrolysis” value at FAAH [6] is “did not affect AEA hydrolysis at any concentration tested”. Moreover, the “residual MAGL activity in brain proteomes (substrate assay)” value at MAGL [7] is “dose-dependent inhibition of MAGL”.
